# “Also recorded” adds a separate entry of the source. Where two headings read alike, the source gives them in different places.
# Legend:
# GL261 tumors = settings: cited from earlier work
# [1] = 26 (veliparib); ref 48 (E7016); cited from earlier work
# GBM22 = settings: cited from earlier work
# GBM12 flank xenografts = test: GBM12 flank xenograft tumor regrowth delay; assay type: in vivo, mice; settings: TMZ 50 mg/kg days 1-5, rucaparib 1 mg/kg days 1-5, three 28 day cycles, placebo 32 days
# [2] = system: GBM12 orthotopic xenografts; test: GBM12 orthotopic xenograft survival; assay type: in vivo, mice; settings: TMZ 50 mg/kg, rucaparib 1 mg/kg days 1-5 every 28 days × 3 cycles, placebo 16 days, p = 0.88
# PDGF-driven glioma = settings: higher drug delivery into brain in knockout mice; cited from earlier work
# [3] = target: T1, murine Breast Cancer Resistance Protein (BCRP1) (Mus musculus, UniProt Q7TMS5); test: In vitro intracellular accumulation in BCRP1-overexpressing MDCKII cells; assay type: in vitro ADME; settings: rucaparib 2 −M, prazosin 0.39 nM, 60 minutes at 37°C, mean ± SD, n = 5-6
# T1 sequence (Q7TMS5 1-657): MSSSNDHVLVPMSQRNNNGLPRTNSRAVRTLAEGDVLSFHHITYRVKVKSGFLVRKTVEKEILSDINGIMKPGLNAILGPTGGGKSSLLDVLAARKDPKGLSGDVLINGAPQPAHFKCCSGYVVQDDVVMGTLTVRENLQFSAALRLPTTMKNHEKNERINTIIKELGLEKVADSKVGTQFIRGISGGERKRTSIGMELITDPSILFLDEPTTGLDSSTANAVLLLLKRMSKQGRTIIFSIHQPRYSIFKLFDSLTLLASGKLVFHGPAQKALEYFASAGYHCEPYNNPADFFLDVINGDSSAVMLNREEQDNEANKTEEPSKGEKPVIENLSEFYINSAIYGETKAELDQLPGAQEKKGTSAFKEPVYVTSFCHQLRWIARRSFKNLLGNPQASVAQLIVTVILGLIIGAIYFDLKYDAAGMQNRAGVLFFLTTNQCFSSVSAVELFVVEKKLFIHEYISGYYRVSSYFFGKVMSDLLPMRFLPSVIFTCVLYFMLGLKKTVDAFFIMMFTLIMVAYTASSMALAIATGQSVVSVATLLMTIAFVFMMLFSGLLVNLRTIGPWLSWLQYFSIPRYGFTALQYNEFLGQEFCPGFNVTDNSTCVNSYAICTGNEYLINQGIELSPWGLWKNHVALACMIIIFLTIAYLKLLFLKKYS
# Method in brief: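 MDCKII cells (vector control or murine Bcrp1-transfected) were seeded at 2 x 10^5/well and grown to 80% confluence. After washing in serum-free buffer, cells were preincubated 30 min ± 0.2 µM Ko143. They were then exposed to 2 µM test compound or 0.39 nM prazosin (substrate control) for 60 min at 37°C. Uptake was stopped with cold PBS and cells lysed in 1% Triton X-100. Intracellular drug was measured by LC-MS/MS and normalised to BCA protein; mean ± SD, n = 5-6.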
# [4] = system: GBM14, GBM43, GBM59 intracranial xenografts; test: Other orthotopic primary GBM xenograft lines, survival; assay type: in vivo, mice; settings: three other primary GBM xenograft lines
# Method in brief: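 Patient-derived GBM lines were kept by serial passage in mice and implanted intracranially. Mice with established tumours were randomised, 10 per group, to four arms: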
# [5] = Steady-state brain distribution in wild-type and Mdr1a/b-/-Bcrp1-/- mice; assay type: in vivo, FVB mice
# Method in brief: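 FVB wild-type and Mdr1a/b-/-Bcrp1-/- mice received the test compound for 48 h by intraperitoneal osmotic minipump at 5 µg/hr (pump stock 5 mg/mL in DMSO). Plasma and whole brain were flash-frozen. Brain was homogenised in 5% BSA, samples spiked with dasatinib internal standard and extracted in ethyl acetate, then assayed by positive-mode LC-MS/MS. Brain-to-plasma ratio reported as mean ± SD, n=4.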
# [6] = assay type: in vivo, mice; settings: for half-life: mouse, 1 mg/kg
# Method in brief: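 Mice with orthotopic GBM12 xenografts got a single 1 mg/kg intraperitoneal dose. Plasma, liver and brain (tumour-injected and contralateral hemispheres) were collected and flash-frozen at 0, 60, 120, 360 and 1440 min after dosing. Drug levels were measured by LC-MS; values are the mean of 2 or 3 mice per time point.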
# PARP = PARP enzymatic activity in tissue homogenates after a single dose; assay type: in vivo, mice
# [7] = MALDI mass spectrometric imaging of drug distribution; assay type: in vivo, mice; settings: thirty minutes after single 10 mg/kg IP dose
# Method in brief: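 Tumour-bearing mice got one 10 mg/kg IP dose and were euthanised 30 min later. Brain, liver and tumour were snap-frozen; 12 µm cryosections went onto ITO slides, with sister sections for H&E. DHB matrix was sprayed on (160 mg/mL in methanol/0.2% TFA 70:30). Imaging used a 12 T FT-ICR MS, positive ion mode, m/z 100-2500, 250 shots per spot, 80 µm pixels (brain, liver) and 100 µm (flank tumour).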
# [8] = Tolerability of chronic rucaparib with TMZ; assay type: in vivo, mice; settings: IP, with 50 mg/kg PO TMZ
# [9] = 60 minutes, single 1 mg/kg dose
smiles,measurement,setting,value
"Cc1ccc2c(=O)c3cccc(CC(=O)O)c3oc2c1C [DMXAA, 5,6-dimethylxanthenone-4-acetic acid]",effect on survival with intracranial GL261 tumors,GL261 tumors; intracranial,no survival extension
same,effect on subcutaneous GL261 tumors,GL261 tumors; subcutaneous,significantly delayed tumor growth
O=c1[nH]nc2c3c(cccc13)Oc1ccc(CN3CCC(O)CC3)cc1-2 [E7016],blood brain barrier penetration,[1],significantly penetrate the blood brain barrier
C=CCn1c(=O)c2cnc(Nc3ccc(N4CCN(C)CC4)cc3)nc2n1-c1cccc(C(C)(C)O)n1 [MK-1775],"sensitizing effect combined with temozolomide, flank models",GBM22; flank models,significant sensitizing effects
same,"sensitizing effect combined with temozolomide, GBM22",GBM22; orthotopic GBM22 (contrasted with flank),no sensitizing effect
"Cn1nnc2c(C(N)=O)ncn2c1=O [TMZ, temozolomide]",Median time for tumor to exceed a 1000 mm^3 size endpoint,GBM12 flank xenografts,86 days
same,median survival,[2],68 days
Cc1nc(Nc2ncc(C(=O)Nc3c(C)cccc3Cl)s2)cc(N2CCN(CCO)CC2)n1 [dasatinib],survival of tumor-bearing Mdr1a/b-/-Bcrp1-/- knockout mice compared to wild-type mice,PDGF-driven glioma,significant improvement in survival
COc1cc2nc(N3CCN(C(=O)c4ccco4)CC3)nc(N)c2cc1OC [prazosin],intracellular accumulation in BCRP1-overexpressing cells,[3],16.8±1.4 % of control
CNCc1ccc(-c2[nH]c3cc(F)cc4c3c2CCNC4=O)cc1 [rucaparib],potentiation of TMZ by rucaparib,[4],did not potentiate TMZ
same,intracellular accumulation in BCRP1-overexpressing cells,[3],14.5±5.2 % of control
same,Kp at 48 h,"[5]; FVB, mouse, brain, ip, 5 µg/hr, brain to plasma ratio at steady state, Mdr1a/1b-/-;Bcrp1-/- (TKO) mice, 48-hour intraperitoneal infusion at 5 −g/hr, mean ± SD, n=4",1.61 ± 0.25
same,increase in the brain-to-plasma ratio in knockout versus wild-type mice,[5]; Mdr1a/b-/-Bcrp1-/- knockout mice,~20 fold
same,concentration in contralateral brain hemisphere,[6]; [9],0.08 −M
same,concentration in liver,[6]; [9],11.05 −M
same,concentration in tumor-injected hemisphere,[6]; [9],0.35 −M
same,concentration in tumor-injected hemisphere,"[6]; 6 hours, single 1 mg/kg dose",0.23 −M
same,levels in normal brain,"[6]; by 360 minutes after injection, single 1 mg/kg dose",undetectable
same,half-life,"[6]; plasma, ip",1.5 h
same,half-life,"[6]; tumor-injected brain hemisphere, intraperitoneal",13 h
same,maximum plasma concentration relative to Cmax in humans (times lower),[6]; single 1 mg/kg dose in mice versus human Cmax of ref 12,about four-five
same,PARP activity in normal brain (contralateral hemisphere),PARP; by 360 minutes after injection,recovered to baseline
same,PARP activity in liver,PARP; reduced for several hours after single 1 mg/kg dose,5 % of baseline
same,PARP activity in tumor-injected hemisphere,"PARP; remained suppressed at this level for 24 hours, single 1 mg/kg dose",50 % of baseline
same,rucaparib distribution in flank tumors by MALDI-MSI,"[7]; GBM12 flank, n=2",homogeneous and high-level accumulation
same,rucaparib distribution in orthotopic tumors by MALDI-MSI,"[7]; GBM12 orthotopic, n=3",no appreciable rucaparib signal
same,rucaparib distribution in normal brain by MALDI-MSI,"[7]; adjacent normal brain, 10 mg/kg",no appreciable rucaparib signal; also recorded: below the limit of detection
same,highest dose tolerated for chronic administration,[8],1 mg/kg
C[C@]1(c2nc3c(C(N)=O)cccc3[nH]2)CCCN1 [veliparib],blood brain barrier penetration,[1],significantly penetrate the blood brain barrier

# From article PMC4674360 (Molecular cancer therapeutics, 2015)
